MrgX1 allo act: positive allosteric modulators of MrgX1, primary screen, HEK293 cells, Fluo-4 calcium flux; FDSS; hits give high values; B-score at 10 µM; AID 588675, 2011; Mas-related G-protein coupled receptor member X1 (Homo sapiens), Q96LB2; 0.63% of 310,000 active;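 active = plate-corrected calcium response at least 3 library SD above typical, normal starting fluorescence, not activating the receptor alone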;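 note: compound read alongside a low EC10 to EC30 dose of BAM8-22 agonist; peak minus trough fluorescence over baseline measured at the second addition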
Target sequence (Q96LB2 whole entry, looked up): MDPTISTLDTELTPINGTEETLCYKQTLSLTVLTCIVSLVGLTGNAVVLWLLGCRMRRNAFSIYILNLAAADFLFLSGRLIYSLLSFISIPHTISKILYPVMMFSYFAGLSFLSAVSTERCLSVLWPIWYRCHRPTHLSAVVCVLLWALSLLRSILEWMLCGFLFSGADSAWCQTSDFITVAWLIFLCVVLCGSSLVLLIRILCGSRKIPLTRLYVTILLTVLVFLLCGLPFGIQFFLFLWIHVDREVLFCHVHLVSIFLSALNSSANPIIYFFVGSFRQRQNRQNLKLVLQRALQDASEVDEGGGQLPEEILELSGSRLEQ
RGS4 inh: RGS4 inhibitors, primary screen, cell-based, HEK293 M3R inducible RGS4, calcium flux; Fluo-4 calcium flux; hits give high values; triggered by carbachol at its EC20; 0.45% of 310,000 active; Regulator of G-protein signaling 4 (Homo sapiens), P49798; B-score at 10 µM; AID 463165, 2010;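 active = B-score, a plate-corrected calcium signal, over three deviations above library mean, with baseline fluorescence within five deviations of library mean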;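 note: RGS4 expression induced by doxycycline in cells with stable M3 receptor; B-score is computed from the integrated fluorescence ratio over baseline after carbachol; higher B-score means a larger calcium signal and so more RGS4 inhibition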
Target sequence (P49798 whole entry, looked up): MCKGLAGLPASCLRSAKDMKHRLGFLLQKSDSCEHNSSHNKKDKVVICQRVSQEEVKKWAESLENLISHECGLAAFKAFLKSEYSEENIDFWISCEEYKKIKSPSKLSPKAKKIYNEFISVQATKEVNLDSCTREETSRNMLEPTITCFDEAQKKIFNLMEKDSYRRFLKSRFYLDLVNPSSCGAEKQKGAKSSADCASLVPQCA
MrgX1 antagonist: antagonists of human MrgX1 receptor, primary screen, HEK293 cells, Fluo-4 calcium flux; Mas-related G-protein coupled receptor member X1 (Homo sapiens), Q96LB2; 1.3% of 310,000 active; AID 588676, 2011; B-score at 10 µM; BAM8-22 antagonism; hits give low values;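 active = calcium-response B-score plate-corrected more than 3 library SD below zero, starting fluorescence within 5 deviations, no agonist response on first addition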;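 note: peak minus trough fluorescence over baseline after final BAM8-22 challenge near maximal dose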
MrgX1 agonist: agonists of human MrgX1 receptor, primary screen, HEK293 cells, Fluo-4 calcium flux | Mas-related G-protein coupled receptor member X1 (Homo sapiens), Q96LB2 | Fluo-4 calcium fluorescence, agonist mode; hits give high values | B-score at 10 µM | 0.44% of 310,000 active | AID 588627, 2011;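 active = calcium response B-score plate-corrected fluorescence ratio at least 3 library SD, with starting fluorescence B-score inside 5 SD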
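Material: HEK293 cells stably expressing human MrgX1 receptor | Quantity: 15,000 cells per well | Times: Cells plated overnight, dye loaded 0.5 h 37 °C, 0.5 h room temperature | Measured by: Kinetic Fluo-4 NW fluorescence of intracellular calcium | Control set: Positive and negative controls per plate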
RGS4 act: RGS4 potentiators or activators, primary screen, cell-based, HEK293 M3R inducible RGS4, calcium flux; 0.92% of 310,000 active; B-score at 10 µM; carbachol calcium flux Fluo4; hits give low values;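 active = B-score of the integrated calcium signal more than 4 SD below the library mean, with starting fluorescence not abnormally high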;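 note: negative B-score means reduced calcium response which marks RGS4 activation or potentiation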
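Material: Inducible-RGS4 HEK293 cells carrying M3 receptor; also added: carbachol at ECmax as muscarinic agonist stimulus; incubation: compound preincubation 20 min at room temperature before agonist; signal: Fluo4-AM (2 µM) calcium-flux fluorescence, kinetic read; measure: integrated calcium ratio converted to B score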
RGS4 block valid: enhanced carbachol calcium response, M3R/RGS4 cells, RGS4 inhibitor project, cell-based, validation screen, HEK293 M3R/RGS4, calcium flux | shares compounds with RGS4 inh | carbachol calcium Fluo-4 fluorescence; carbachol added at its EC20; 0 = buffer wells, 100 = carbachol control | calcium response, % at 10 µM | 65% of 1,700 active | AID 492999, 2010;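 active = duplicate-averaged calcium response above the buffer-only control mean plus 5 SD of those controls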;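 note: integrated fluorescence ratio F max minus min over baseline F0; higher response in RGS4-induced cells means RGS4 inhibition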
RGS4 uninduced: carbachol calcium response in non-induced M3R cells, confirmation, counter-screen for RGS4 inhibitor project, cell-based, HEK293 M3R; shares compounds with RGS4 inh; carbachol calcium Fluo-4; submaximal (EC20) carbachol stimulus; buffer wells 0%, carbachol control wells 100%; activity (percent), % at 10 µM; 20% of 1,900 active; AID 493000, 2010; call rule not given here;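 note: RGS4 induction absent so cells express M3R without RGS4; higher means more calcium signal and flags a non-specific hit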
RGS4 inh ctr2: second counter-screen for RGS4 inhibitors: non-induced cells without carbachol; shares compounds with RGS4 inh; HEK293 M3R/RGS4 non-induced, Fluo-4 calcium, no carbachol; normalised: buffer wells 0%, carbachol wells 100%; calcium response (agonist-mode artifact), % at 10 µM; 22% of 1,900 active;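 active = duplicate-averaged calcium rise in uninduced cells above buffer wells' mean plus 5 SD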
Of the large screens only hits and unclear results are named; the others gave an inactive call (follow-up assays come after a bar, where shown). This is a sample that favours compounds with a hit; in the whole collection about 3.5% have one here.

c1ccc(-c2cn(-c3ccccc3)c3ncnc(N4CCCCC4)c23)cc1	none
Oc1ccc(N=C/C=C/c2cccc(Br)c2)cc1-c1nc2ccccc2s1	RGS4 inh 8.6 | RGS4 block valid inactive | RGS4 uninduced inactive | RGS4 inh ctr2 inactive
CN(C(=O)COC(=O)C1CCN(S(=O)(=O)c2ccc3c(c2)OCCO3)CC1)C1CCCCC1	none
O=C(NCCc1ccc(Cl)cc1Cl)c1cccnc1	none
COc1ccc2c(c1OC)C(=O)OC2Nc1nc(-c2ccc(-c3ccccc3)cc2)cs1 (stereo not drawn)	none | RGS4 block valid inactive | RGS4 uninduced inactive | RGS4 inh ctr2 8.0%
O=C(NC1CCCC1)c1noc2c1CCCCC2	none
O=C(COc1ccc(S(=O)(=O)NC2CCCCC2)cc1)NC1CC1	none
COc1cccc(C2CC(c3c(-c4ccccc4)c4cc(Cl)ccc4[nH]c3=O)=NN2S(C)(=O)=O)c1OC (stereo not drawn)	RGS4 inh 5.2 | RGS4 block valid 9.0% | RGS4 uninduced inactive | RGS4 inh ctr2 80%
CC(C)C[C@H](NC(=O)c1nc[nH]c1C(=O)NCc1ccccc1)C(=O)OCc1ccccc1	none
Clc1ccc(-c2nsc(N3CCOCC3)n2)c(Cl)c1	none
CSc1ccccc1C(=O)C1CCCN(C(=O)c2cncs2)C1 (stereo not drawn)	none
COC(=O)C(Cc1ccccc1)NC(=O)c1cc(S(=O)(=O)N(C)C)ccc1Cl (stereo not drawn)	none
Cn1c(=O)c2c(-c3ccccc3)n(-n3cnnc3)cc2n(C)c1=O	RGS4 inh 5.4 | RGS4 block valid 11% | RGS4 uninduced inactive | RGS4 inh ctr2 inactive
CCC(C)c1c(O)nc(SCC(=O)N2CCCCCC2)[nH]c1=O (stereo not drawn)	none
O=C1c2[nH]nc(-c3ccccc3O)c2C(c2cccc(Cl)c2)N1Cc1ccco1 (stereo not drawn)	RGS4 inh 8.1 | RGS4 block valid 25% | RGS4 uninduced inactive | RGS4 inh ctr2 inactive
CCCCSCCCNC(=O)c1ccc(CS(=O)(=O)c2ccc(OC)cc2)o1	none
O=S(=O)(Nc1ccc2c(c1)OCO2)c1cccs1	none
Cc1ccc(C(=O)/C=C/C(=O)O)cc1	RGS4 inh 16 | RGS4 block valid 64% | RGS4 uninduced 44% | RGS4 inh ctr2 14%
N#CC1=C(N)C(C#N)(C#N)C2(C(=O)Nc3ccccc32)C2CCCC=C12 (stereo not drawn)	RGS4 inh 5.4 | RGS4 block valid 24.0% | RGS4 uninduced 31.0% | RGS4 inh ctr2 inactive
O=C(O)c1ccc(N2CCN(c3ccc(Cl)cc3)CC2)c([N+](=O)[O-])c1	RGS4 inh 5 | RGS4 block valid 7.5% | RGS4 uninduced inactive | RGS4 inh ctr2 inactive
Cc1[nH]c2ccccc2c1C(=O)C(C)OC(=O)c1ccccc1NCCO (stereo not drawn)	none
O=C(/C=C/c1ccccn1)c1cc(Br)ccc1O	RGS4 inh 7 | RGS4 block valid 12% | RGS4 uninduced 36% | RGS4 inh ctr2 inactive
COc1ccc(S(=O)(=O)NC(CCSC)C(=O)NC2CCCCC2)cc1 (stereo not drawn)	RGS4 inh 5.2 | RGS4 block valid inactive | RGS4 uninduced inactive | RGS4 inh ctr2 inactive
C=CCNc1nnc(SC2CC(=O)N(c3ccc(OC)cc3)C2=O)s1 (stereo not drawn)	RGS4 inh 5.7 | RGS4 block valid 9.0% | RGS4 uninduced inactive | RGS4 inh ctr2 inactive
O=C(Cn1cnc2c(nnn2-c2ccc(F)cc2)c1=O)N1CCCC1	none
CSc1cccc(N=C2C(=O)Nc3ccccc32)c1	RGS4 inh 16, MrgX1 agonist 32 | RGS4 block valid 24% | RGS4 uninduced inactive | RGS4 inh ctr2 7.5%
Cc1ccc(C)c(N2CC(O)(c3cccs3)[N+]3=C2CCCC3)c1 (stereo not drawn)	none
COc1ccc(OCCSc2nnc(Cc3cccc4ccccc34)n2N)cc1	none | RGS4 uninduced inactive | RGS4 inh ctr2 inactive
COc1ccc(-c2csc(NC(C)c3nc4cc(Cl)c(N5CCCCC5)cc4n3CCCO)n2)cc1 (stereo not drawn)	none
CC1(C)CC(=O)C=C(Nc2ccc(C(=O)O)c(O)c2)C1	none
CCOC(=O)Cc1csc(Nc2ccc(Cl)cc2)n1	none
Cc1cccnc1Nc1nc(-c2ccc(O)cc2)cs1	none
O=C(NCCc1ccc(F)cc1)Nc1ccc([N+](=O)[O-])cc1	none
CC(C)C(c1nnnn1C(C)(C)C)N1CCC(Cc2ccccc2)CC1 (stereo not drawn)	none
O=C(NCCN1C(=O)S/C(=C\c2ccc(Cl)c(Cl)c2)C1=O)C1COc2ccccc2O1 (stereo not drawn)	RGS4 inh 4.9 | RGS4 block valid 8.0% | RGS4 uninduced inactive | RGS4 inh ctr2 inactive
CCOCCCNC(=O)CN1C(=O)COc2ccc(S(=O)(=O)N3CCC(C)CC3)cc21	none | RGS4 block valid inactive | RGS4 uninduced inactive | RGS4 inh ctr2 inactive
COc1ccc(C(=O)C2CCCN(C(=O)c3cccc(N4CCCC4=O)c3)C2)cc1OC (stereo not drawn)	none (no result: MrgX1 allo act, MrgX1 antagonist, MrgX1 agonist)
COC(=O)c1cc(OC)c(OC)cc1N1C(=O)CC(C)(C)CC1=O	none
C=CCn1c(O)c(C2=c3ccccc3=NC2=O)c2ccccc21	RGS4 inh 5.6 | RGS4 block valid 12% | RGS4 uninduced 33% | RGS4 inh ctr2 22%
CC(=O)c1ccccc1C(=O)NCc1cccnc1	none
CCOC(=O)c1c(-c2ccc(C)o2)csc1NC(=O)CSc1nncs1	RGS4 inh 13 | RGS4 block valid 11% | RGS4 uninduced inactive | RGS4 inh ctr2 inactive
Cc1cccc2sc(NNC(=O)c3ccc(S(=O)(=O)N4CC(C)CC(C)C4)cc3)nc12 (stereo not drawn)	RGS4 inh 6.5 | RGS4 block valid 10% | RGS4 uninduced inactive | RGS4 inh ctr2 inactive
C=CCN1C(=O)c2ccc(C(=O)N(C)CC(=O)Nc3ccccc3Br)cc2C1=O	none
c1ccc(-c2csc(Nc3ccccn3)n2)cc1	none | RGS4 block valid inactive | RGS4 uninduced inactive | RGS4 inh ctr2 inactive
COc1ccc(CCC(=O)NC2CCC(C)CC2)cc1 (stereo not drawn)	none

High-throughput results as filed in PubChem BioAssay.
